# Experimental data collected from several papers.
# Each line is one published result; the experiments were not run side by side.
# PSMB8: Proteasome subunit beta type-8 (PSMB8, Homo sapiens, UniProt P28062)
# TYMS: Thymidylate synthase (TYMS, Homo sapiens, UniProt P04818)
# DHODH: Dihydroorotate dehydrogenase (quinone), mitochondrial (DHODH, Homo sapiens, UniProt Q02127)
# PTGS2: Prostaglandin G/H synthase 2 (PTGS2, Homo sapiens, UniProt P35354)
# PDGFRB: Platelet-derived growth factor receptor beta (PDGFRB, Homo sapiens, UniProt P09619)
Compound,target,observed,action,method,pH,setting,IC50
O=C1N[C@H]2n3c(cc(Br)c3Br)C(=O)N3CCC[C@]23N1 (racemic),"Proteasome subunit beta type-8, chymotrypsin-like site (PSMB8, Homo sapiens, UniProt P28062)",enzyme activity,inhibitor,,,,6.7 µM
Cc1ncc(C(=O)N[C@@H](CC(C)C)C(=O)N[C@@H](CC2CCC(C)CC2)C(=O)N[C@H](/C=C/S(C)(=O)=O)Cc2ccc(CN)cc2)s1 (some centres unmarked),PSMB8,enzyme activity,inhibitor,,,lysate,> 10 µM
CCOC(=O)C1CCN(C(=O)c2ccc(N(CC)Cc3cnc4nc(N)nc(N)c4n3)cc2)CC1,TYMS,enzyme activity,inhibitor,,,,91.9 µM
Cc1nc(NC2CCc3cc(Br)ccc3C2)c2c(C)noc2n1 (centres unmarked),DHODH,enzyme activity,inhibitor,absorbance,,,> 100 µM
Cc1ccc(Nc2c(-c3ccc(S(C)(=O)=O)cc3)nc3cccc(C)n23)cc1,PTGS2,enzyme activity,inhibitor,,,,0.12 µM
COC(=O)C1CCN(C(=O)c2ccc(NCc3cnc4nc(N)nc(N)c4n3)cn2)CC1,TYMS,enzyme activity,inhibitor,,,,80 µM
Cc1ncc(C(=O)N[C@@H](CC(C)C)C(=O)N[C@@H](CC2CCC3CCCCC3C2)C(=O)N[C@H](/C=C/S(C)(=O)=O)Cc2ccc(CN)cc2)s1 (some centres unmarked),PSMB8,enzyme activity,inhibitor,,,lysate,3.24 µM
O=C(O)C1=CC(=C(c2ccc(O)c(C(=O)O)c2)c2ccc(O)c(C(=O)O)c2)C=CC1=O,"PFKM (Oryctolagus cuniculus, UniProt P00511)",enzyme activity,inhibitor,,,,3.92 µM
Cc1nc(Nc2ccc(S(F)(F)(F)(F)F)cc2)c2c(C)noc2n1,DHODH,enzyme activity,inhibitor,absorbance,,,> 50 µM
CCCCCCCC(=O)N[C@H](CN1CCCC1)[C@H](O)c1ccc2c(c1)OCCO2,"Lysosomal acid glucosylceramidase (GBA1, Homo sapiens, UniProt P04062)",enzyme activity,inhibitor,,,,15 µM
Cc1cccn2c(Nc3ccc(Cl)cc3)c(-c3ccc(S(C)(=O)=O)cc3)nc12,PTGS2,enzyme activity,inhibitor,,,,0.14 µM
CC[C@@H]1[C@H](F)C(=O)N[C@@H]1COc1nccc2cc(C(N)=O)c(OC)cc12,"Ephrin type-A receptor 7 (EPHA7, Homo sapiens, UniProt Q15375)",enzyme activity,inhibitor,,,,> 5 µM
Cc1ncc(C(=O)N[C@@H](CC(C)C)C(=O)N[C@@H](CC2CCCCC2)C(=O)N[C@H](/C=C/S(C)(=O)=O)Cc2ccc(CN)cc2)s1,PSMB8,enzyme activity,inhibitor,,,lysate,> 10 µM
Cc1cnc(-c2ccc(-c3ccc(NC(=O)Nc4c(F)cc(F)cc4F)cc3F)c3c2C(=O)NC3)[nH]1,PDGFRB,enzyme activity,inhibitor,,,,0.0104 µM
C[C@@H]1O[C@H](CNS(=O)(=O)c2ccc(C#CC3CC3)s2)[C@@H](O)[C@H](O)[C@@H]1O,"Fucose-binding lectin PA-IIL (lecB, Pseudomonas aeruginosa, UniProt Q9HYN5)",enzyme activity,inhibitor,,,,2.5 µM
Cc1ncc(C(=O)N[C@@H](CC(C)C)C(=O)N[C@@H](CC2CCC(C3CCCCC3)CC2)C(=O)N[C@H](/C=C/S(C)(=O)=O)Cc2ccc(CN)cc2)s1 (some centres unmarked),PSMB8,enzyme activity,inhibitor,,,lysate,> 10 µM
CN1CCN(c2ccc(Nc3ncc4cc(C#N)c(=O)n(C5CCCC5)c4n3)cc2)CC1,"Ephrin type-B receptor 3 (EPHB3, Homo sapiens, UniProt P54753)",enzyme activity,inhibitor,,,,2.54 µM
COc1ccc(C[C@H](NC(=O)[C@H](C)NC(=O)CN2CCOCC2)C(=O)N[C@H](C(=O)[C@@]2(C)CO2)C2CCCCC2)cc1,PSMB8,enzyme activity,inhibitor,,,lysate,> 10 µM
Cc1nc(NC2CCc3cc(Cl)ccc3C2)c2c(C)noc2n1 (centres unmarked),DHODH,enzyme activity,inhibitor,absorbance,,,> 100 µM
Cn1cc(C2=C(c3coc4ccccc34)C(=O)NC2=O)c2cc(Br)ccc21,"Dual specificity tyrosine-phosphorylation-regulated kinase 1B (DYRK1B, Homo sapiens, UniProt Q9Y463)",enzyme activity,inhibitor,,,,0.59 µM
Cc1ncc(C(=O)N[C@@H](CC2CCC(C)CC2)C(=O)N[C@@H](CC(C)C)C(=O)N[C@H](/C=C/S(C)(=O)=O)Cc2ccc(CN)cc2)s1 (some centres unmarked),PSMB8,enzyme activity,inhibitor,,,lysate,> 10 µM
Cc1cc(Nc2cc3ncccc3c(N[C@@H]3C[C@H]4CC[C@@H](C3)N4CCC#N)n2)n[nH]1,PDGFRB,target engagement in cells,inhibitor,BRET,,,> 10 µM
CC(C)C[C@H](NC(=O)[C@H](Cc1ccccc1)N=[N+]=[N-])C(=O)N[C@@H](CC(C)(C)F)C(=O)N[C@H](/C=C/S(C)(=O)=O)Cc1ccc(CN)cc1,PSMB8,enzyme activity,inhibitor,,,lysate,2.34 µM
CCOc1ccc2c(-c3cc(C)nc(Nc4cc(OC)cc(C(F)(F)F)c4)n3)cnn2n1,"Dual specificity tyrosine-phosphorylation-regulated kinase 3 (DYRK3, Homo sapiens, UniProt O43781)",enzyme activity,inhibitor,,,,> 10 µM
Oc1ccc(Cl)cc1Nc1nc(NCC2CCCO2)c2ccccc2n1 (centres unmarked),"Lysosomal acid glucosylceramidase (GBA1, Homo sapiens, UniProt P04062, R534H)",enzyme activity,inhibitor,fluorescence,pH 5.9,,1.5 µM
O=C(N=Nc1c(O)[nH]c2ccccc12)c1cccs1,TYMS,enzyme activity,inhibitor,radiometric,,,260 µM
Cc1c(C(=O)NC(C)c2nc[nH]n2)[nH]c(Cl)c1C1(c2ccc(C(F)(F)F)nc2)CC1 (centres unmarked),DHODH,enzyme activity,inhibitor,,,,> 100 µM
CCn1ncc2c1-c1cnc(N)c(c1)O[C@H](C)c1cc(F)ccc1-c1nn(C)nc1C2,"Ephrin type-A receptor 1 (EPHA1, Homo sapiens, UniProt P21709)",enzyme activity,inhibitor,radiometric,,,0.285 µM
COc1ccc(C[C@H](NC(=O)[C@H](C)NC(=O)CN2CCOCC2)C(=O)N[C@@H](CC2CCC(C(F)(F)F)CC2)C(=O)[C@@]2(C)CO2)cc1 (some centres unmarked),PSMB8,enzyme activity,inhibitor,,,lysate,0.191 µM
N#Cc1ccc(COc2cccc(C3CCN(Cc4nc5ccc(C(=O)O)cc5n4C[C@@H]4CCO4)CC3)n2)c(F)c1,"Glucagon receptor (GCGR, Homo sapiens, UniProt P47871)",cAMP,antagonist,,,,> 20 µM
Cc1cc(Nc2ccc(C(C)(C)C)cc2)n2ncnc2n1,DHODH,enzyme activity,inhibitor,,,,> 100 µM
COc1ccc(S(=O)(=O)ON=C2C=C(C)C(=O)C(C)=C2)cc1,"CREB-binding protein (CREBBP, Homo sapiens, UniProt Q92793)",enzyme activity,inhibitor,radiometric,,,> 100 µM
